Assay results gathered from unrelated publications.
Target: D(2) dopamine receptor (DRD2, Homo sapiens, UniProt P14416)
Concentration: 10 µM

Structure (SMILES) | read-out | action | technique | inhibition [%]
CN(C)CC#Cc1ccc(OCCCc2sc(N3CCc4cccc(C(=O)Nc5nc6ccccc6s5)c4C3)nc2C(=O)O)c(F)c1 | ligand displacement |  |  | 31.5
Cc1ccccc1N1CCN(CCCCN2C(=O)C3CCCN3C2=O)CC1 (centres unmarked) | enzyme activity | inhibitor |  | 42.3
c1ccc(OC[C@@H]2CN(CCN3CCc4ccccc43)CCO2)cc1 | ligand displacement |  | radioligand | 92.8
C[C@@H](c1cccc(C#N)c1)n1cc(Cl)cc(C(N)=O)c1=N | ligand displacement |  |  | -3.06
COc1ccccc1N1CCN(CCCCN2C(=O)C3CCCCN3C2=O)CC1 (centres unmarked) | enzyme activity | inhibitor |  | 72.6
CN(C)c1ncnc(-c2ccc3nc(Nc4cc(CN5CCN(C(=O)CC(F)(F)F)CC5)ccn4)[nH]c3c2)c1Cl | ligand displacement |  |  | 10.6
CCN(CC)c1ccc(C2Nc3ccc(C(=O)c4ccccc4)cc3NC3=C2C(=O)CC(C)(C)C3)cc1 (centres unmarked) | ligand displacement |  | radioligand | 99
Clc1cccc(OC[C@H]2CN(CCN3CCc4ccccc43)CCO2)c1 | ligand displacement |  | radioligand | 63.1
Cc1c(Cl)cccc1-c1ccc(CNCC(O)c2ccccc2)o1 (centres unmarked) | enzyme activity | inhibitor |  | 46.8
Cc1noc([C@H]2C[C@@H](c3ccc(C(F)(F)F)cc3)CN(C(=O)N3CCS(=O)(=O)C3)C2)n1 | ligand displacement |  |  | -0.15
COc1ccc(S(N)(=O)=O)cc1C(=O)NCCCN1CCN(c2ccccc2C)CC1 | enzyme activity | inhibitor |  | 45.1
C[C@H](NC(=O)Nc1cc2[nH]ncc2c(CO)n1)c1ccccn1 | cell-free assay |  |  | 17.7
COc1ccc2c(c1)C(=O)N(CCN1CCN(c3ccccc3OC)CC1)C2 | ligand displacement |  | radioligand | 66.6
Cc1ccccc1OCC(O)CN1CCN(CC(O)COc2ccccc2C)CC1 (centres unmarked) | enzyme activity | inhibitor |  | 19.5
Cc1ncccc1OC[C@@H]1CN(CCN2CCc3ccccc32)CCO1 | ligand displacement |  | radioligand | 15.2
CCCNc1nc2ccccc2n1Cc1ccc(Cl)cc1 | ligand displacement |  |  | 1.09
c1cncc(OC[C@H]2CN(CCN3CCc4ccccc43)CCO2)c1 | ligand displacement |  | radioligand | 36.3
O=c1oc2cc(OCC(O)CN3CCN(c4ccc(F)cc4)CC3)ccc2c2c1CCC2 (centres unmarked) | enzyme activity | inhibitor |  | 40.8
Cc1ccnc(C)c1OC[C@H]1CN(CCN2CCc3ccccc32)CCO1 | ligand displacement |  | radioligand | 6.1
Cc1ccc(-c2cnc([C@@]3(O)CC[C@H](C(=O)O)C(C)(C)C3)s2)cc1Nc1cccc(C(F)(F)F)n1 | ligand displacement |  |  | -5.34
